Assay outcomes: PubChem BioAssay, several laboratories
In the library only some 3.5% were active in any assay of this set; here they are far more common.
MT stabilizer: stabilizes microtubules in HeLa cells | 200,000 compounds, 0.83% hits | HeLa tubulin immunostaining HCS, 24 h; share of cells brighter than vehicle mean+2SD | % tubulin-high responders, % at 10 µM | AID 2205;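 active = plate Z-score above 3 for both tubulin-high and condensed-nucleus cell shares, with cell loss under 80%, at 10 µM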;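 also: anti alpha tubulin signal scored within the nucleus-defined area of each cell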
HMGR II inh: E. faecalis class II HMG-CoA reductase inhibition; purified E. faecalis HMGR, NADPH absorbance 340 nm kinetic; inhibition, % at 10 µM; 190,000 compounds, 0.41% hits;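 active = inhibition above a set limit, the median over all tested compounds plus 3 SD, cut at about 9.5% in these data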;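 also: enzyme runs in reverse so mevalonate oxidation gives rising NADPH absorbance; 0% = complete reaction with DMSO and 100% = background rate lacking mevalonate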
Yeast growth inh: chemicals that inhibit yeast BB579 growth in restrictive medium (lifespan-shortening candidates); S. cerevisiae BB579 growth, OD615, 48 h; inhibition, % at 10 µM; 140,000 compounds, 0.51% hits; AID 804;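 active = inhibition above a set limit, 3 SD over the mean compound inhibition, cut at about 44% in these data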
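System: Saccharomyces cerevisiae DeaD strain BB579, replicative lifespan model yeast | Buffer or medium: Restrictive glucose-based CSMM-D medium | Times: 4 h preincubation and 48 h exposure at 30 °C | Detection: OD615 turbidity measurement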
Yeast lifespan up: extends the lifespan of yeast; S. cerevisiae growth with nicotinamide, OD615; deaD strain in restrictive glucose medium; inhibition of the nicotinamide effect, % at 10 µM; 130,000 compounds, 0.68% hits;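 active = inhibition above a set limit, placed 3 SD over the median of all compounds, cut at about 26% in these data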;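 also: 0% = nicotinamide-treated wells and 100% = cells grown without nicotinamide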
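Assay system: DeaD-strain S. cerevisiae. Medium: CSMM-D glucose medium, restrictive. Reagent: nicotinamide, 1.5 mM, co-present with compound. Compound: 10 µM single point, 0.25% DMSO. Schedule: culture preincubation 4 h, compound exposure 48 h, both 30 °C. Detection: absorbance at 615 nm.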
RAM inhibit: inhibitors of the yeast RAM network | S. cerevisiae dse1pr::URA3 reporter, 5-FOA growth OD615, 2 d; analog-sensitive cbk1-as2 kinase mutant strain | inhibition, % at 50 µM | 190,000 compounds, 1.8% hits | AID 868;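 active = inhibition above a set limit, 3 SD over mean compound inhibition, cut at about 8.4% in these data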;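 also: 0% = DMSO-only wells with no growth and 100% = 10 µM 1-NA-PP1 full growth; inhibition rescues growth on 5-FOA so higher OD means more RAM inhibition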
bCat nuc transl: modulators of beta-catenin nuclear translocation | nuclear translocation activity, % at 5 µM | HeLa beta-catenin nuclear translocation, immunofluorescence imaging | 190,000 compounds, 0.3% hits;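 active = nuclear translocation activity above 50% at 5 µM, with a well cell count of 50 or more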;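 also: per-cell ratio of nuclear to cytoplasmic median beta-catenin stain intensity; plate controls were DMSO negative control for no effect and GSK-3 inhibitor IX positive control for full effect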
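Test system: human HeLa cells, native beta-catenin. Compound dosing: 5 µM primary single dose, 0.1% DMSO, 0.02–20 µM confirmation series. Incubation: compound exposure 24 h at 37°C. Detection: beta-catenin immunostaining with DAPI counterstain, 20x imaging, 6 fields/well. Read-out basis: Nuclear/cytoplasmic beta-catenin signal ratio, % activation.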
An asterisk follows results filed as active; ? = inconclusive; . = no result shown; + = active, no number.

SMILES | MT stabilizer | HMGR II inh | Yeast growth inh | Yeast lifespan up | RAM inhibit | bCat nuc transl
Cn1cc(C2CC(c3ccccc3)=NN2C(=O)c2ccccc2)c2ccccc21 (stereo not drawn) | 24* | -2 | -25 | 6 | 3 | 1
Cc1ccc(-c2ccc(/C=C3\SC(N4CCOCC4)=NC3=O)o2)cc1 | 5 | 12* | . | . | 1 | 2
O=C(CC1C(=O)NCCN1Cc1cccc(Oc2ccccc2)c1)NCCCn1cccn1 (stereo not drawn) | 5 | -3 | . | . | 1 | -2
NC(=O)C(=O)N/N=C/c1cccc(C(F)(F)F)c1 | 4 | -1 | . | . | 0 | 0
COc1ccc(NC(=O)CC2C(=O)N(Cc3ccccc3)C(=S)N2CCN2CCOCC2)cc1 (stereo not drawn) | 2 | 11* | . | . | 0 | 1
Clc1cccc2c1CCN(Cc1nc(-c3cnccn3)no1)C2 | 5 | 0 | . | . | 1 | 0
O=C(NCc1ccccc1)C1=C[C@H](c2ccc(Br)cc2)C[C@H](OCc2ccc(CO)cc2)O1 | 3 | -1 | . | . | 11* | 0
CC(C)(C)C(=O)Nc1cccc(-c2ncon2)c1 | . | . | . | . | . | -2
O=C(c1ccc2c(c1)OCCO2)N1CCCC(CNS(=O)(=O)c2cccs2)C1 (stereo not drawn) | 2 | -7 | . | . | 1 | -1
Cc1cccc(NC(=O)CN(c2ccc(F)cc2)S(C)(=O)=O)c1 | 1 | 0 | . | . | -1 | 1
COC(=O)C1=C(N)Oc2cc(C)n(CC3CCCO3)c(=O)c2C1c1ccccc1OC (stereo not drawn) | 1 | 1 | -31 | -18 | -1 | 0
CC1=NN(c2ccccc2)C(=O)C1C(=O)c1ccccc1 (stereo not drawn) | 5 | 0 | -32 | 28* | -2 | -2
Cc1ccc(SCc2ccc(C(=O)Nc3cc([N+](=O)[O-])ccc3C)cc2)cc1 | 2 | -3 | -19 | -8 | 10* | 2
CCN1/C(=C/C=C/c2oc3ccc(-c4ccccc4)cc3[n+]2CC)Oc2ccc(-c3ccccc3)cc21 | 65 | -3 | . | . | 2 | ?
O=C(NCC1CCCO1)C(c1cccs1)N(Cc1ccccc1)C(=O)c1ccc(-c2ccccc2)[nH]1 (stereo not drawn) | 4 | -5 | -35 | 2 | 10* | -2
Cc1[nH]n(-c2ccccc2)c(=O)c1/C=N/Nc1nncc(-c2ccccc2)n1 | 2 | 6 | 98* | -10 | -2 | -2
CCOC(=O)C1CCN(C(=O)COc2ccc(S(=O)(=O)N3CCCC3)cc2C)CC1 | 2 | 0 | . | . | 0 | -3
CNc1nc(SC)nc2ccccc12 | 4 | -1 | . | . | 0 | 1
C/C(=N\NC(=O)c1nn(C)c(C)c1Br)c1ccc(NC(=O)c2ccoc2C)cc1 | 2 | -1 | -62 | -1 | 4 | 1
O=C(NCc1cccnc1)/C(=C\c1ccc(-c2ccc(Br)cc2)o1)S(=O)(=O)c1ccccc1 | 47* | -2 | -22 | 23 | 8 | 3
N#Cc1ccccc1NC(=O)CSc1nnc(-c2ccccc2O)n1-c1ccccc1 | 2 | -1 | -36 | -5 | 10* | 0
CCC(CC)=NNc1cccc([N+](=O)[O-])c1 | 2 | -4 | -13 | -3 | 1 | 0
CCN1CCN(CCC(=O)Nc2ccc3c(c2)OCO3)CC1 | 4 | 16* | -43 | . | 2 | 0
O=C(c1ccccc1-c1ccccc1)N1CCN(c2ccccn2)CC1 | 43* | 0 | -32 | 3 | 3 | 66*
CSCCC(=O)Nc1nc(-c2ccccn2)cs1 | 3 | -5 | . | . | 2 | -1
SMILES | MT stabilizer | HMGR II inh | Yeast growth inh | Yeast lifespan up | RAM inhibit | bCat nuc transl
CSc1ccc(S(=O)(=O)NCc2ccc(Cl)cc2Cl)cc1 | 2 | -1 | -70 | 88* | 2 | .
N/C(Cc1ccc(Cl)c(Cl)c1)=N\OC(=O)c1cccs1 | 1 | -4 | 66* | -12 | 0 | -2
CCOC(=O)C(NC(=O)CC)(Nc1cc(C)on1)C(F)(F)F (stereo not drawn) | 5 | 0 | -13 | -2 | 1 | -4
Cc1nc(N2CCCCC2)c(C#N)c(C)c1[N+](=O)[O-] | 3 | -2 | . | . | -1 | -4
CCc1cc(CNC(=O)CC2C(=O)NCCN2Cc2cccc(OC)c2)on1 (stereo not drawn) | 4 | 3 | . | . | 4 | 1
COc1ccc(-c2noc(-c3ccccc3-c3ccccc3)n2)cc1OC | 3 | -2 | -19 | -23 | 11* | -1
Cn1c(=O)c2c(nc(CN3CCC(C(N)=O)CC3)n2CCc2ccccc2)n(C)c1=O | 2 | -1 | -31 | 1 | 0 | 114*
CCCOc1ccc(-c2nc(C#N)c(N3CCN(C)CC3)o2)cc1 | 2 | -1 | -3 | -28 | 0 | -2
NNC(=O)c1ccc(NS(=O)(=O)c2ccc(Br)cc2)cc1 | . | . | . | . | . | 0
O=C(CS(=O)(=O)c1cn(Cc2cccc(F)c2)c2ccccc12)N1CCOCC1 | 6 | 5 | -12 | -5 | 9.3* | 6
Cc1ccc(/C=c2\sc3nc(-c4cccs4)nn3c2=O)o1 | 1 | -3 | -10 | 8 | 9.0* | 0
CO/N=C\CC(=O)Nc1ccc(F)cc1 | 3 | -4 | -9 | -9 | -1 | -3
COc1ccc(C(=O)Nc2ccccc2C(=O)NC(Cc2c[nH]c3ccccc23)C(=O)O)cc1 (stereo not drawn) | 3 | -4 | . | . | -1 | 0
O=C1c2ccccc2C(=O)c2c1cccc2N1CCOCC1 | 3 | 1 | 57* | -20 | 1 | 0
COc1cc(CNCCNC(=O)c2nonc2N)ccc1OCc1ccc(Cl)cc1 | 2 | 1 | . | . | 1 | 2
c1ccc(C2c3c(ccc4ccccc34)Oc3ncn4nc(-c5ccco5)nc4c32)cc1 (stereo not drawn) | 12* | -10 | -19 | -1 | 7 | -1
COc1ccc(/C(O)=C2/C(=O)C(=O)N(c3ncccn3)C2c2ccc(C(C)(C)C)cc2)cc1 (stereo not drawn) | 3 | -3 | . | . | 5 | 0
COc1cc(C(c2sc3nc(C)nn3c2O)N2CCOCC2)cc(OC)c1OC (stereo not drawn) | 2 | -6 | -18 | -5 | 1 | -2
C=CCOc1ccc(Br)cc1CNC(C)(C)CO | 4 | -2 | . | . | 1 | 0
O=[N+]([O-])c1ccc(C2Oc3ccccc3C3CC(c4ccccc4)=NN32)s1 (stereo not drawn) | 3 | -3 | 96* | -5 | 0 | -1
Cc1ccc(-c2sc(C(=O)NN)c(C)c2C#N)cc1 | . | . | . | . | . | -2
CC(C)CNC(=O)CN(c1cccc(Cl)c1)S(C)(=O)=O | 1 | 2 | . | . | 0 | 0
Cc1ccc(CCc2nnc(SCC(=O)Nc3cc(Cl)ccc3Cl)n2-c2ccccc2)o1 | 3 | 3 | -26 | 2 | 9.7* | -1
C=C(C)CNC(=S)Nc1cccc(S(=O)(=O)NC2=NCCC2)c1 | 2 | 1 | . | . | 0 | -2
COc1ccccc1NC(=O)c1sc2nc(-c3ccco3)ccc2c1N | 4 | -10 | -40 | -24 | 2 | 5
CC(=O)c1ccc(Nc2ccc(-c3ccccc3F)nn2)cc1 | 2 | 0 | . | . | 3 | 1
O=C(OCCN1C(=O)c2cccc3c(N4CCOCC4)ccc(c23)C1=O)c1cccc(Cl)c1 | 16* | -5 | -6 | 9 | 8 | 56*
Cc1cc(C(=O)N[C@H](c2ccccc2)[C@@]2(C)C[C@@H]2[C@@H](C)C(=O)Nc2ccc3ccccc3c2)no1 | 2 | 25* | -30 | 0 | 5 | -3
